Assay outcomes: PubChem BioAssay, several laboratories
A selection: hits, their analogues and other compounds. The true share with any hit is near 4.8%.
Mdm2-MdmX inh – inhibitors of human Mdm2-MdmX association, primary screen, cell-based, luminescence, split luciferase, SaOS-2, uHTS; SaOS-2 split-luciferase Mdm2/MdmX complementation; inhibition, % at 8 µM; 330,000 compounds, 3% hits;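 active means inhibition of at least 50% at 8 µM in the primary screen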
Target sequence (O15151 whole entry, looked up): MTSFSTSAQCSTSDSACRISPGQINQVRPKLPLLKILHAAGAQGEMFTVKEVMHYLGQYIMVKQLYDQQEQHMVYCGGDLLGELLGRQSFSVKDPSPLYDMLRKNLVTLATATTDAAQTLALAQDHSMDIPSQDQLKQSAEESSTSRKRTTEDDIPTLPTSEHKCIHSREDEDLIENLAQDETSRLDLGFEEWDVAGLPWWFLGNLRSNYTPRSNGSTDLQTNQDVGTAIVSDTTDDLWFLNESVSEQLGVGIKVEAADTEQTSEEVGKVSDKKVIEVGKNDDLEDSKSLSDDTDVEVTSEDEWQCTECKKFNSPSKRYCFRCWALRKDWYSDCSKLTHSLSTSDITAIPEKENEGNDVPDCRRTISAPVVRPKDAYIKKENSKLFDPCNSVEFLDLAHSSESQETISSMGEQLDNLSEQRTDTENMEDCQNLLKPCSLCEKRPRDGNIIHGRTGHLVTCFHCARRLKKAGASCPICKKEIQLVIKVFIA
Target sequence (Q00987 whole entry, looked up): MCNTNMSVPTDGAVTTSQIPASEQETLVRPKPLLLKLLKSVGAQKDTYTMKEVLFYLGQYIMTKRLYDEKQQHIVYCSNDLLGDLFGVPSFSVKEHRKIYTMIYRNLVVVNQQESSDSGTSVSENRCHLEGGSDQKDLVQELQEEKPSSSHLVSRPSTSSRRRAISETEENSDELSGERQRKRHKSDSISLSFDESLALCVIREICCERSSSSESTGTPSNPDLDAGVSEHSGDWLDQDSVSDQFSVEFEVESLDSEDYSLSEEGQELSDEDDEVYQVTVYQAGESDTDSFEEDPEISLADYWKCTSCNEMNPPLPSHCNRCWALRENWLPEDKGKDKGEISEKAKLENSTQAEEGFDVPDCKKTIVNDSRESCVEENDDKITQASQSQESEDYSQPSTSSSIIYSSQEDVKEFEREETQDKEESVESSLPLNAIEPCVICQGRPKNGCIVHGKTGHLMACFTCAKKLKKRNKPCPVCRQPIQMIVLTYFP
Beta cell apopt – inhibitors of cytokine-induced beta cell apoptosis, primary screen, luminescence | INS-1E cytokine-induced death, ATP luminescence, 48 h; percent of positive-control rescue, neutral wells zero | protection from apoptosis, % (concentration not given with the values) | 300,000 compounds, 0.8% hits | AID 435005, 2010;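 active means Every replicate reaches about 75%, or at least half do and their mean reaches it too, limit read from the data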;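 further: higher means more ATP so stronger rescue from cytokine killing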
XBP1 UPR activ – activators of adaptive XBP1 UPR arm, primary screen, cell-based, CHO-XBP1 luciferase reporter, luminescence, uHTS. IRE1-XBP1 UPR activation; percent of tunicamycin response, DMSO as zero. activation, % at 20 µM. 330,000 compounds, 0.33% hits. AID 463104, 2010;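 active means versus positive control, 20 µM dose yields 30% or more activation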
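Assay system: CHO-XBP1 luciferase reporter cells; Schedule: 6 h treatment, 37 °C; Detection: glow luminescence from Steady-Glo reagent; Benchmarks: high control tunicamycin 10 µg/mL final, low control DMSO vehicle only.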
SKKanGAS inh – S. pyogenes SKKanGAS growth inhibitors in kanamycin, primary screen, streptokinase expression inhibitor project, SKKanGAS strain, BacTiter-Glo luminescence; 6 h; 300,000 compounds, 1.3% hits; inhibition, % at 7.5 µM; AID 1662, 2009;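 active means mean replicate score, as percent of positive control median, at least 50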;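 further: strain carries kanamycin resistance gene driven by streptokinase promoter and grows in 40 µg/ml kanamycin; loss of luminescence reflects streptokinase promoter inhibition or plain growth inhibition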
UPR CHOP act – activators of apoptotic CHOP UPR arm, primary screen, cell-based, CHO-CHOP luciferase reporter, luminescence, uHTS | UPR activation; percent of tunicamycin response over DMSO baseline | 330,000 compounds, 0.34% hits | activation, % at 10 µM;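 active means at 10 µM dose, activation of 40% or more, normalized to positive control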
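Assay system: CHO-CHOP cells, stable luciferase reporter of PERK-eIF2a-CHOP signalling / Buffer or medium: F12 plus 10% serum / Compound dosing: one dose, 10 µM in 0.5% DMSO / Times: 6 h compound treatment, 37 °C / Technique: luciferase luminescence / Read-out: % reporter activation, DMSO baseline versus tunicamycin full activation / Benchmarks: tunicamycin and DMSO controls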
CSC inhib – cancer stem cell viability inhibitors, primary screen, luminescence; inhibition, % at 7.5 µM; 300,000 compounds, 1.1% hits; cancer stem cell-like cells viability; AID 2717, 2010; in the data active means inhibition above about 75%; tested in HMLE shEcad cells
Each line names hits and unclear results; the compound was inactive in the other large screens.

COc1ccc(Cl)cc1C(=O)NNC(=O)c1cc2ccccc2o1	none (no result: SKKanGAS inh)
O=C(N/N=C/c1cc(Br)c(Br)o1)c1ccc2c(c1)OCCO2	none
C=C(c1ccccc1)c1ccccc1N	none
Cc1ccc(CN2CCSc3ccc(C(=O)NCc4ccco4)cc32)cc1	CSC inhib 83.6
CC(=O)c1c(C)n(-c2ccccc2Br)c2ccc(O)cc12	none
Cc1ccc(NC(=O)CNC(=O)c2cccs2)c(O)c1	none
CC(C)(C)c1ccc(OCCC(=O)Nc2ccc(N3CCOCC3)cc2N2CCOCC2)cc1	none
Cc1cccc(NC(=O)c2ccc([N+](=O)[O-])s2)c1C	Beta cell apopt 105
CN(C)S(=O)(=O)c1cccc(-c2nn(-c3ccccc3)cc2/C=C2\SC(=S)NC2=O)c1	CSC inhib 94.1 (no result: Mdm2-MdmX inh, XBP1 UPR activ, SKKanGAS inh, UPR CHOP act)
Cc1ccc(-n2c(-c3ccc(Br)cc3)c[n+]3c2CCc2ccc4cccnc4c2-3)cc1	Beta cell apopt 133.1, SKKanGAS inh 80.6 (no result: Mdm2-MdmX inh, XBP1 UPR activ, UPR CHOP act)
C/C(=N\N=C(/N)SC1CC(=O)N(c2ccc(Cl)c(Cl)c2)C1=O)c1cccs1 (stereo not given)	SKKanGAS inh 98, CSC inhib 79
CC(C)(C)CC(=O)N1CCC(c2nc3c(nnn3Cc3c(F)cccc3Cl)c(=O)[nH]2)CC1	SKKanGAS inh 74
Cc1ccc(S(=O)(=O)Nc2ccc(-c3csc(-c4ccccc4)n3)cc2)cc1	CSC inhib 112.0
CCOCCCNC(=O)c1oc2ccc3c(c2c1C)C(O)CC(C)(C)O3 (stereo not given)	none
CNc1nc2cc([N+](=O)[O-])c([N+](=O)[O-])cc2nc1NC	Beta cell apopt 98 (no result: Mdm2-MdmX inh, XBP1 UPR activ, UPR CHOP act)
Cc1cc(OCCN2CCN(S(=O)(=O)c3ccccc3F)CC2)ccc1C(C)C	none (no result: SKKanGAS inh, CSC inhib)
COc1cccc(CN2CCNC(=O)C2CC(=O)N(C)C2CCOCC2)c1OC (stereo not given)	none (no result: Beta cell apopt)
N#CC1=C(N)Oc2c(ccc3cccnc23)C1c1cccnc1 (stereo not given)	Beta cell apopt 99
Cc1ccc(-c2cc(-c3ccccc3Cl)[nH]n2)c(O)c1	SKKanGAS inh 110, CSC inhib 112
COc1ccc(/C=C/C(=O)c2ccc[nH]2)c(OC)c1OC	none
CCn1c(=O)c(=O)[nH]c2cc(C(=O)NCc3ccc(F)cc3)ccc21	none
Cc1ccc(C(=O)NNC(=S)NC(=O)c2ccc(Cl)cc2Cl)cc1	SKKanGAS inh 97.7 (no result: Beta cell apopt)
N/C(Cc1cccc2ccccc12)=N\OC(=O)c1cccs1	none
Cc1cc(C)n(-c2nc(NCC(C)O)c3c4c(sc3n2)CCCC4)n1 (stereo not given)	none
CCc1nc(SCC(=O)Nc2cc(OC)ccc2OC)c2c(C)c(C)sc2n1	none (no result: CSC inhib)
CC(=O)Nc1ccc(C2C(=O)c3ccccc3C2=O)cc1	SKKanGAS inh 50.9
Cc1cc(C)c2c(n1)sc1c(=O)n(CC(=O)c3ccccc3)cnc12	SKKanGAS inh 93.1
Oc1ccc(N=Nc2ccc3ccccc3c2)cc1	CSC inhib 111
CN1CCN(C(=O)c2ccc3c(c2)NC(=O)/C(=C/c2ccccc2)S3)CC1	none
CC(=O)O[C@H]1C[C@@]2(C)[C@@H](C[C@@H](O)[C@H]3[C@@]4(C)CC[C@@H](O)[C@@H](C)C4CC[C@@]32C)/C1=C(\CCC=C(C)C)C(=O)O (stereo not given in full)	SKKanGAS inh 73 (no result: Mdm2-MdmX inh, Beta cell apopt, XBP1 UPR activ, UPR CHOP act, CSC inhib)
O=C(Nc1ccc(NC(=S)NC(=O)c2ccccc2Cl)cc1)c1cccc(Cl)c1	CSC inhib 79
COc1ccc(-c2cc3nc4ccccc4n3c(N)c2C#N)cc1	SKKanGAS inh 74
CN(CC(=O)Nc1ccc(F)c(F)c1F)C(=O)C1CCCO1 (stereo not given)	none
COc1ccc(C(=O)OCC(=O)Nc2nnc(-c3ccccc3)o2)cc1	SKKanGAS inh 59
COc1ccccc1N(CC(=O)NCCSCc1ccco1)S(=O)(=O)c1ccccc1	none
CCNC(=O)c1ccccc1SCc1ccccc1	none
O=c1c2cc(-c3ccccc3)sc2nc2n1CCC2	SKKanGAS inh 50
CCC(C)Sc1ccc([C@@H]2[C@H]3C(=O)N(CC)C(=O)[C@H]3[C@]3(C(=O)OC)CCCCN23)cc1 (stereo not given in full)	none (no result: SKKanGAS inh)
COc1ccc(/C=C2\SC(=Nc3ccccc3)NC2=O)cc1	none
Cc1c(C)c2ccc(OCC(=O)NCCN3CCOCC3)cc2oc1=O	none
CCCc1nc2sc3ccccc3c(=O)c2c(=O)n1Cc1ccc(OC)cc1	Beta cell apopt 100
CN(C(=O)COC(=O)/C=C/c1cccc([N+](=O)[O-])c1)C1CCS(=O)(=O)C1 (stereo not given)	CSC inhib 91.5
O=C(COc1ccccc1Cl)Nc1cc(Cl)ccc1Oc1ccccc1	CSC inhib 89
Cc1ccccc1NC(=S)NC(=O)COc1ccccc1C	none (no result: Beta cell apopt)
O=C(Nc1nnc(-c2ccc(F)cc2)o1)c1cccc([N+](=O)[O-])c1	SKKanGAS inh 84
Cc1cccc(OCCNc2cc(N3CCN(C)CC3)ccc2[N+](=O)[O-])c1	CSC inhib 79.8
C/C(=N\N=C(/N)SC1CC(=O)N(c2ccc(Br)cc2)C1=O)c1cccs1 (stereo not given)	SKKanGAS inh 98
Cc1ccccc1-n1c([C@@H]2C[C@H]2c2ccccc2)n[nH]c1=S	none
O=C(OCC(=O)N1CCN(C(=O)c2ccco2)CC1)c1cc(-c2cccc(Br)c2)nc2ccccc12	SKKanGAS inh 53.4
COc1ccc(S(=O)(=O)N2CCN(S(=O)(=O)c3ccc4c(c3)OCCO4)CC2)cc1C	none (no result: Beta cell apopt, CSC inhib)
C=C(C(=O)c1ccccc1)C(C)C(=C)C(=O)c1ccccc1	Beta cell apopt 117.5, CSC inhib 81.9 (no result: Mdm2-MdmX inh, XBP1 UPR activ, UPR CHOP act)
CCCc1cc(-c2nc(N)ncc2-c2ccc3c(c2)OCCCO3)c(O)cc1OC	CSC inhib 173
Cc1cccc(-c2ccc3ncnc(NCc4cccnc4)c3c2)c1	none (no result: SKKanGAS inh)
N#C/C(=C\c1ccc(/C=C(/C#N)c2nn(CCO)c(N)c2C#N)cc1)c1nn(CCO)c(N)c1C#N	SKKanGAS inh 67
CCCCn1nnc(NC(=O)c2sc3cc(Cl)ccc3c2Cl)n1	none
C=CCn1c(O)c(N=Nc2ccccc2O)c2ccccc21	CSC inhib 96 (no result: SKKanGAS inh)
CC1(C)N=C(N)N=C(N)N1c1cccc(C(=O)O)c1	none
COc1ccc(NC(=O)CSc2nc3ccccc3c3nc4ccccc4n23)cc1	none (no result: Mdm2-MdmX inh, XBP1 UPR activ, SKKanGAS inh, UPR CHOP act)
O=C(COC(=O)COc1ccc(Cl)cc1Cl)NC1CCCCCC1	none (no result: SKKanGAS inh, CSC inhib)
Nc1ccccc1C(=O)Nc1cccc(C(=O)O)c1	none
